MC4R antag cAMP = human MC4R antagonism in cAMP assay. 360,000 compounds, 0.48% hits. inhibition, % at 6.5 µM. P32245. MC4R-expressing cells, MTII-stimulated cAMP, LANCE TR-FRET;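 active = inhibition above its plate's cutoff, the mean of tested wells on that plate plus 3 SD, cut at about 29% in these data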;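 note: 0% = Melanotan II alone and 100% = Melanotan II plus saturating MCL0020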
Target sequence (P32245 whole entry, looked up): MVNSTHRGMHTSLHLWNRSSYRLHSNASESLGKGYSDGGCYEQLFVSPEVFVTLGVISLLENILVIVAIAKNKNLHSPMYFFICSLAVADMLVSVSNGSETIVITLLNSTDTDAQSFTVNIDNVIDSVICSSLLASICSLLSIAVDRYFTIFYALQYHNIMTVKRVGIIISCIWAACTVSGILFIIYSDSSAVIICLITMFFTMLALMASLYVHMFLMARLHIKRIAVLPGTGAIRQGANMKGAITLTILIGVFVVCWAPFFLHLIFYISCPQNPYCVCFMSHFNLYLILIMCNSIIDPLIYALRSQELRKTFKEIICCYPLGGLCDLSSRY
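System: U2OS-MC4R stable cell line; Technique: Eu-cAMP/anti-cAMP TR-FRET, emission 671 nm; Repeats: single well per compound; Also added: Melanotan II; Dosing: one concentration, 6.5 µM nominal; Schedule: 30-min compound, 1-h challenge, 1-h detection, room temperature.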
NR2E3 ag-1 = NR2E3 (human) agonism; Q9Y5X4; GST-NR2E3/biotin-RetCOR TR-FRET, 1536-well; inhibition of corepressor binding, % at 4.78 µM; 320,000 compounds, 0.12% hits; AID 2300;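 active = percent inhibition above the cutoff of mean plus 3 SD of all tested compounds, set per screening campaign, cut at about 20% in these data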;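 note: 0% = DMSO wells and 100% = biotin wells as full block of FRET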
Target sequence (Q9Y5X4 whole entry, looked up): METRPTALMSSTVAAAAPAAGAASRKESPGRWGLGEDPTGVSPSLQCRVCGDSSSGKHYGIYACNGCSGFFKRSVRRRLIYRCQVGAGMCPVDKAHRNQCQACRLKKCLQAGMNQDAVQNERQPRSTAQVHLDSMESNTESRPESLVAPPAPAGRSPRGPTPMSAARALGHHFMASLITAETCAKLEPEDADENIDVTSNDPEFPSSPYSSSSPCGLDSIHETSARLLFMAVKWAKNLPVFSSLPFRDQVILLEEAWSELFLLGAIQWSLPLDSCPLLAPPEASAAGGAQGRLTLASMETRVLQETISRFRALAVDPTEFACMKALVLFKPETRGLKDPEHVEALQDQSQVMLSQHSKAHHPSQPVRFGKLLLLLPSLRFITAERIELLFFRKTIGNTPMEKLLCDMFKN
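Material: NR2E3–RetCOR corepressor complex | Quantity: 1.35 nM GST-tagged NR2E3 final | Schedule: 5 h at 4 °C | Replication: Singlicate compound wells | Reagent: RetCOR corepressor, biotinylated, 7 nM | Controls: Biotin wells as high control, 0.6% DMSO wells as low control | Signal: TR-FRET, Eu(K)-anti-GST donor, streptavidin-D2 acceptor, ex 340, em 617/671 nm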
Rev-erbA mod = modulates human Rev-erb alpha binding to DNA; Rev-erbα–FITC-DNA binding, fluorescence polarization, 90 min; activity, % at 10 µM; 370,000 compounds, 0.79% hits; AID 1259318;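 active = activity above about 14%, limit read from the data; passing the limit was not always enough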;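 note: 0% = DMSO wells with 35 nM protein and 100% = DMSO wells with 750 nM protein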
PG9 binder = binds the HIV-1 gp120 antibody PG9 | 360,000 compounds, 0.43% hits | TR-FRET gp120-PG9 antibody binding | AID 624416 | inhibition, % at 6.7 µM; in the data active = inhibition above about 8.5%
MC4R ag barr = activates human MC4R beta-arrestin recruitment; P32245; U2OS MC4R beta-arrestin complementation, luminescence; percent of melanotan II response, DMSO zero; activation, % at 8.9 µM; 360,000 compounds, 0.98% hits; AID 540308;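 active = activation above a per-plate cutoff, the mean activation of sample wells on that plate plus 3 SD, cut at about 8% in these data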
NR2E3 ag-2 = agonists of human NR2E3 nuclear receptor; CHO-S Gal4-NCOR/VP16-NR2E3 two-hybrid, luciferase; inhibition of corepressor binding, % at 3.98 µM; 360,000 compounds, 0.35% hits; AID 602229;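 active = inhibition above the mean of all tested compounds plus 3 SD, cut at about 70% in these data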;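 note: 0% = DMSO with NR2E3 transfected cells and 100% = cells lacking NR2E3 construct; higher means lower luciferase signal from less NR2E3 corepressor binding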
PG9 bind confirm = confirmation of small molecules binding HIV-1 gp120 antibody PG9. shares compounds with PG9 binder. TR-FRET PG9 antibody binding, biochemical. inhibition, % at 6.7 µM. 1,500 compounds, 90% hits. AID 651571; in the data active = inhibition above about 9%
PGV04 Ab binding = PGV04 control antibody binding, counter-screen. AID 651604. inhibition, % at 6.7 µM. TR-FRET PGV04 antibody-gp120 binding, biochemical. shares compounds with PG9 binder. 1,500 compounds, 95% hits; in the data active = inhibition above about 9.5%
PG9 binder DR = PG9 antibody binding, dose response; shares compounds with PG9 binder; TR-FRET PG9 antibody-gp120 binding inhibition; IC50, µM; 95 tested, under 10 active; in the data active = IC50 below about 10 µM
PGV04 DR counter = binds control antibody PGV04 in PG9 counter-screen | shares compounds with PG9 binder | TR-FRET binding to control antibody PGV04 | IC50, µM | 95 compounds, 20% hits | AID 651937
PG126 DR counter = counter-screen for PG9 binders: binding to control antibody PG126; shares compounds with PG9 binder; TR-FRET binding to antibody PG126, counterscreen; IC50, µM; 95 compounds, 20% hits
Starred values were filed as active, the others as inactive; i = inactive; nt = no result shown. Compounds with a hit are over-represented: about 2.7% of the library has one in this group of screens. Cut-off read from the data, not from the text of the source, unless noted: active = IC50 below about 9 µM; inactive = the rest.

SMILES | MC4R antag cAMP | NR2E3 ag-1 | Rev-erbA mod | PG9 binder | MC4R ag barr | NR2E3 ag-2 | PG9 bind confirm | PGV04 Ab binding | others
CC(C)Cc1nnc(NC(=O)c2cc3c(s2)CCC3)s1 | 2 | 0 | 1 | 1 | 0 | -156 | nt | nt
CCOc1cc(/C=N/Nc2nc(C)cc(=O)[nH]2)ccc1O | -7 | -4 | -4 | -3 | -2 | -26 | nt | nt
CCOc1ccc(-n2c(SCC(=O)NCc3ccco3)nc3ccccc3c2=O)cc1 | 16 | 1 | -1 | 17* | -2 | -11 | 45* | 53*
CC(C)(C)OC(=O)NCc1ccc(NC(=O)c2nc[nH]c2C(=O)NCCCCNC(=O)c2[nH]cnc2C(=O)Nc2ccc(CNC(=O)OC(C)(C)C)cc2)cc1 | 15 | nt | nt | nt | -1 | 15 | nt | nt
CCOc1ccc(N(CC(=O)NCc2ccc(F)cc2)C(=O)c2snc(C(N)=O)c2N)cc1 | 10 | 4 | 3 | 9.4* | 13* | -18 | 18* | 25*
COc1ccc(O)c(/C=C(\C#N)C(=O)Nc2cccnc2)c1 | 1 | -1 | 6 | 24* | 1 | -48 | 13* | 16*
N#Cc1c(-c2ccccc2)nc(SCC(=O)Nc2ccc(OC(F)(F)Cl)cc2)[nH]c1=O | 9 | 13 | 0 | 8.8* | -2 | -19 | 18* | 22*
O=C(Oc1c(Br)cc(Br)c2cccnc12)N1CCCCC1 | 10 | 5 | 15 | 9.1* | 1 | 3 | 14* | 18*
Cc1ccc2cc(C#N)c(NCc3ccccc3)nc2c1 | 5 | 12 | 0 | 35* | -1 | -25 | 30* | 55*
COc1ccc(NS(=O)(=O)c2ccc(Br)cc2)cn1 | -2 | 1 | -2 | 1 | 0 | 6 | nt | nt
Cc1ccc(NS(=O)(=O)c2cc(C(=O)N3CCN(C)CC3)ccc2C)cc1C | 1 | -1 | -6 | -1 | 1 | 18 | nt | nt
O=C(CN1CCN(S(=O)(=O)c2ccc(Br)cc2)CC1)Nc1ccc2c(c1)OCO2 | 0 | 1 | -4 | -1 | 0 | -11 | nt | nt
COc1ccc(/C(O)=C2/C(=O)C(=O)N(CCN(C)C)C2c2cccnc2)cc1C (centres undefined) | -2 | 8 | 2 | 13* | 2 | -4 | 22* | 28*
Cc1cccc(-c2nsc(SCC(=O)Nc3ccc4c(c3)OCO4)n2)c1 | 4 | 4 | -3 | 0 | 3 | -40 | nt | nt
O=C(C1CCN(S(=O)(=O)c2cccc3nsnc23)CC1)N1CC=C(c2ccccc2)CC1 | 2 | 1 | 3 | -1 | 1 | 6 | nt | nt
O=C(O)C1CC=CCC1C(=O)N1CCN(c2nc(-c3ccccc3Cl)c3cc(Br)ccc3n2)CC1 (centres undefined) | 23 | 5 | 3 | 13* | 1 | -48 | 25* | 41*
O=C(Nc1nc2c(Cl)cccc2s1)c1ccc(Br)o1 | 14 | -1 | 15 | 35* | 0 | -30 | 39* | 43*
CCC(=O)Nc1sc(C(=O)OC)c(C)c1C(=O)OC | 6 | 2 | -3 | -2 | 0 | -20 | nt | nt
COC(=O)c1nn(-c2ccc(C)cc2)c2nnc(Cc3ccccc3)c(=O)n12 | 4 | -2 | -4 | 23* | 0 | -17 | 19* | 28*
COCCNC(=O)CN1CCCCCC1 | 2 | 4 | nt | -4 | -2 | -9 | nt | nt
CSc1nc(SC(C)C(=O)O)c2c3c(sc2n1)COC(C)(C)C3 (centres undefined) | 22 | 15 | 1 | 9.0* | -2 | 14 | 21* | 30*
Cc1cc2cc(CN3C(=O)c4ccccc4C3=O)ccc2n1C | 0 | 14 | 10 | 31* | -3 | -2 | 39* | 63*
CCc1ccccc1NC(=O)CC1S/C(=N\c2nccs2)N(CC)C1=O (centres undefined) | 1 | -1 | -5 | 15* | -2 | 5 | 9.0* | 12*
COC(=O)c1cc(Br)c(=O)n(-c2ccc(OC)cc2)c1 | 2 | 2 | 1 | 9.9* | 0 | 21 | 17* | 22*
CCCCC1=CC2=C(c3ccco3)C(=O)C(C)(OC(=O)c3ccc(OC)cc3)C(=O)C2=CN1CCCCO (centres undefined) | 9 | 9 | 2 | 13* | -3 | -14 | 19* | 24*
SMILES | MC4R antag cAMP | NR2E3 ag-1 | Rev-erbA mod | PG9 binder | MC4R ag barr | NR2E3 ag-2 | PG9 bind confirm | PGV04 Ab binding | others
N#Cc1c(N2CCCCC2)nc(N)c2c(N)nc3c(c12)CC(CCl)O3 (centres undefined) | 20 | 6 | -2 | 21* | 4 | -2 | 23* | 35*
Cc1cc(SCC(=O)NC2CC2)nc2ccccc12 | 14 | nt | -3 | 11* | -1 | -2 | 12* | 16*
Cc1ccccc1C(=O)N1CCN(c2ccc(NC(=O)c3cccnc3Cl)cc2)CC1 | 4 | 2 | 2 | 0 | 1 | -17 | nt | nt
COc1cc(C(=O)Oc2ccccc2)ccc1OCc1c(C)noc1C | 6 | 4 | -2 | 11* | -1 | -16 | 17* | 13* | PG9 binder DR=>67;PGV04 DR counter=>67;PG126 DR counter=>67
Nc1ccc(OCc2ccccc2)cc1[N+](=O)[O-] | -9 | nt | 1 | -2 | -1 | -40 | nt | nt
Cc1ccc(C)c(S(=O)(=O)/N=C2\C=C(NS(=O)(=O)c3ccccc3)C(=O)c3ccccc32)c1 | -5 | -2 | -5 | 0 | -1 | 19 | nt | nt
COc1ccc(-c2noc(-c3cc(C)cc(C)c3)n2)cc1OC | 2 | 0 | 12 | -2 | 4 | -16 | nt | nt
CC(=O)c1ccc(N2CCN(C(=O)c3ccc(-c4ccccc4)cc3)CC2)cc1 | 4 | 6 | 6 | 26* | 2 | -31 | 44* | 54*
COc1ccc(NC(=O)CCCCCN2C(=O)c3cccc([N+](=O)[O-])c3C2=O)c(OC)c1 | 16 | -3 | 1 | 0 | 0 | -32 | nt | nt
COc1ccc(S(=O)(=O)Nc2ccc(N3CCOCC3)cc2)cc1 | -4 | -1 | 0 | -2 | 0 | 12 | nt | nt
CCc1cccc(CC)c1NC(=O)c1cc(CN2C(=O)c3ccccc3C2=O)ccc1OC | 10 | -5 | -4 | 0 | -1 | -7 | nt | nt
